Sampled rows, rich in hits. Any-hit rate of the full collection: about 2.6%.
SENP8 block-1 = human SENP8 protease inhibitors, primary screen, biochemical, fluorescence, Nedd8 protein substrate, uHTS; Sentrin-specific protease 8 (Homo sapiens), Q96LD8; recombinant SENP8; inhibition, % at 20 µM; 360,000 tested, 0.64% active; in the data active = inhibition mostly above about 40%, no sharp cut-off; inactive = mostly below about 27%
Target sequence (Q96LD8 whole entry, looked up): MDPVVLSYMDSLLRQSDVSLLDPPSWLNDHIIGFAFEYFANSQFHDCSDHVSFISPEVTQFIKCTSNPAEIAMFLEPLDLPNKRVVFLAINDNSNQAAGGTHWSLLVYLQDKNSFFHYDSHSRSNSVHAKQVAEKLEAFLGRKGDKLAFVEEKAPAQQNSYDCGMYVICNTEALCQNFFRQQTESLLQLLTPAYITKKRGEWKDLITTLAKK
SENP1 inh = human SENP1 catalytic domain inhibitors, primary screen, biochemical, FRET, uHTS; recombinant SENP1 catalytic domain, CyPet-SUMO1-YPet FRET cleavage; inhibition, % at 10 µM; 360,000 tested, 0.21% active; AID 624204, 2012;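 active = inhibition at least 30% at 10 µM, raw YFP signal under a set limit, fluorescence ratio 0.5 to 1.5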;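 also: 0% = enzyme with DMSO and 100% = no enzyme wells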
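Material – human SENP1 catalytic domain · Input – SENP1 enzyme, 20 pM final · Compound dosing – single concentration of 10 µM compound, 0.5% DMSO final · Timing – enzyme reaction for 50 min at room temperature, dark · Measured by – FRET fluorescence in CFP and YFP emission channels · Control set – no-enzyme wells low, DMSO-plus-enzyme wells high control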
SENP7 block = SENP7 protease inhibitors, primary screen, biochemical, luminescence, uHTS; Sentrin-specific protease 7 (Homo sapiens), Q9BQF6; recombinant SENP7, Z-RLRGG-aminoluciferin luminescence, 40 min; inhibition, % at 5 µM; 330,000 tested, 1.5% active; AID 434973, 2010;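 active = inhibition above about 50% at the single test dose, limit read from the data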;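 also: plate controls were DMSO with enzyme for no effect and no enzyme buffer wells for full effect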
SENP6 inh = SENP6 protease inhibitors, primary screen, biochemical, luminescence, uHTS; 330,000 tested, 1.8% active; inhibition, % at 10 µM; Sentrin-specific protease 6 (Homo sapiens), Q9GZR1; Recombinant SENP6 catalytic domain, aminoluciferin luminescence; AID 2599, 2010;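 active = inhibition above about 50% at the single tested dose, limit read from the data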;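 also: plate controls were DMSO wells with enzyme for no effect and DMSO wells lacking enzyme for full effect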
Target sequence (Q9GZR1 628-1112 limits assumed): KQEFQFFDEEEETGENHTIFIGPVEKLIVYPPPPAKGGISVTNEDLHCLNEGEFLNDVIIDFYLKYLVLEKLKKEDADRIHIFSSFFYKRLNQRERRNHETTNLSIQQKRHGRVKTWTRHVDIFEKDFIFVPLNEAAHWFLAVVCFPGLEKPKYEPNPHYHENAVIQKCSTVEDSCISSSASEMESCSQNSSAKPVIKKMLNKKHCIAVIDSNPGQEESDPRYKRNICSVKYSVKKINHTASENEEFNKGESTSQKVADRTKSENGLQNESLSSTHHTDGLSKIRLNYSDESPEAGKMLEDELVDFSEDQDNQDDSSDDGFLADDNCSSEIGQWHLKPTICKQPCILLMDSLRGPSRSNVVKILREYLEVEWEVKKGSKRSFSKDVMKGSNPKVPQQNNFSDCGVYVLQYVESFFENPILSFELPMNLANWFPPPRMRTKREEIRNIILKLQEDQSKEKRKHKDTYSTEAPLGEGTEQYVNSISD
SENP8 block-2 = SENP8 protease inhibitors, primary screen, biochemical, luminescence | 330,000 tested, 1.2% active | Sentrin-specific protease 8 (Homo sapiens), Q96LD8 | inhibition, % at 10 µM | purified SENP8, Z-RLRGG-aminoluciferin cleavage; in the data active = inhibition above about 50%
Platelet DG rel = inhibitors of platelet dense granule secretion, primary screen, cell-based, MLPCN, human platelets. human platelet-rich plasma, SFLLRN dense granule ATP release, luminescence. inhibition, %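 (compounds screened at 7.5 µM in platelet-rich plasma)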. 300,000 tested, 0.22% active. AID 1663, 2009;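 active = mean replicate score, as percent of positive control, at or above 50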
SENP8 conf = SENP8 protease inhibitors, retest, confirmation, biochemical, luminescence, single concentration | shares compounds with SENP7 block | Recombinant SENP8, Z-RLRGG-aminoluciferin luminescence, 60 min | inhibition, % at 12.5 µM | 6,200 tested, 40% active | AID 488912, 2010;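 active = mean inhibition across replicates above about 50%, limit read from the data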
SENP6 conf = SENP6 protease inhibitors, confirmation, biochemical, luminescence, single concentration. shares compounds with SENP7 block. recombinant SENP6, Z-RLRGG-aminoluciferin luminescence. inhibition, % at 12.5 µM. 6,200 tested, 58% active. AID 488915, 2010
SENP7 confirm = SENP7 protease inhibitors, retest, confirmation, biochemical, luminescence, single concentration; shares compounds with SENP7 block; 6,200 tested, 69% active; AID 488917, 2010; recombinant SENP7, Z-RLRGG-aminoluciferin luminescence, 40 min; inhibition, % at 12.5 µM
Casp3 select = caspase-3 protease inhibitors, confirmation, selectivity assay for SENP inhibitor project, biochemical, single concentration. shares compounds with SENP7 block. purified caspase-3, Z-DEVD-aminoluciferin luminescence, 60 min. inhibition, % at 12.5 µM. 6,200 tested, 60% active. AID 488918, 2010;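 active = mean inhibition above about 50%, limit read from the data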;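 also: plate controls were enzyme with DMSO for no effect and wells without caspase-3 for full effect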
Luc interf = interferes with luciferase luminescence in SENP counter-screen. shares compounds with SENP7 block. Pre-incubated SENP8/Z-RLRGG-aminoluciferin, luciferase luminescence interference. inhibition, % at 12.5 µM. 6,200 tested, 39% active;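 active = mean inhibition above about 50% when retested at one dose, limit read from the data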;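 also: plate controls were DMSO wells with completed reaction for no effect and substrate without enzyme for full effect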
An asterisk follows results filed as active; i = inactive; x = not tested or not shown.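 The calls were made as follows, unless noted: active = mean inhibition above about 50% in the one-dose retest (limit read from the data); inactive = the rest.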

SMILES	SENP8 block-1	SENP1 inh	SENP7 block	SENP6 inh	SENP8 block-2	Platelet DG rel	SENP8 conf	SENP6 conf	SENP7 confirm	Casp3 select	Luc interf
COc1ccc(CCNC(=O)Cn2nnc(C(=O)Nc3cc(C)ccc3C)c2N)cc1OC	9.3	1.8	-0.9	6.8	5.1	-0.9	x	x	x	x	x
Clc1ccc(-n2ncc3c(N4CCCCCC4)ncnc32)cc1	6.5	-15.6	91.3*	94.5*	86.4*	9.0	47.2	53.0*	72.4*	57.3*	1.2
CCOc1ccc(NS(=O)(=O)c2ccc(C(=O)NCCN3CCOCC3)cc2)cc1	-0.2	0.5	1.3	2.2	-4.9	12.4	x	x	x	x	x
COc1cccc(NC(=O)Nc2ccc3c(c2)CCC3)c1	4.4	0.3	66.7*	57.9*	52.1*	13.9	1.0	14.4	83.0*	x	31.2
CC1CC1C(=O)Nc1nc2ccc(Cl)cc2s1 (centres undefined)	15.8	2.1	-2.0	0.6	-2.9	10.1	x	x	x	x	x
C/C(=N\NC(=O)c1cccc(Br)c1)c1ccccn1	18.7	0.5	-1.5	-14.5	-4.2	-1.3	x	x	x	x	x
CC1O[C@@H]2O[C@](O[C@H](C)CC[C@@H](C)O)(c3ccccc3)O[C@@H]2C[C@H]1O (some centres undefined)	9.4	0.9	9.4	-17.7	-18.9	4.3	x	x	x	x	x
COc1ccc(-c2csc(NC(=O)c3ccccc3OC)c2C(=O)O)cc1OC	-153.8	0.0	1.3	9.1	-8.7	-0.4	x	x	x	x	x
CCC(=O)N(C1=C(NC)C(=O)c2ccccc2C1=O)C(C)C	58.9*	-0.8	32.6	86.5*	3.3	-2.1	27.6	49.8	22.9	40.1	1.1
O=C(Nc1ccc2ccccc2n1)c1ccccc1Br	0.1	-1.9	83.8*	79.1*	77.2*	6.1	8.8	80.1*	97.2*	81.5*	16.7
CCc1ccc2oc(-c3cccc(NC(=O)c4cccnc4)c3)nc2c1	12.3	0.1	46.8	61.2*	37.3	-21.3	6.5	-4.0	-0.7	1.4	1.8
Cc1ccc(-c2nc(-c3cccnc3)no2)cc1	26.4	0.2	82.2*	81.0*	66.5*	5.0	71.8*	81.4*	97.6*	86.1*	66.8*
Cc1ccc2oc3nc(C)c(C(=O)O)cc3c(=O)c2c1	-493.9	-1.4	92.3*	87.5*	80.8*	x	6.4	43.6	68.2*	80.2*	55.5*
Cc1cc(C(=O)N/N=C2\CC(=O)c3ccccc32)c(C)n1-c1ccc(F)cc1	79.1*	4.0	21.4	73.2*	39.8	1.4	26.7	49.7	40.1	50.7*	11.8
Clc1ccc(COn2nnc3ccccc32)c(Cl)c1	-7.9	2.5	36.0	60.0*	10.4	2.1	45.8	46.2	76.6*	35.7	47.0
O=c1sc2ccccc2c(N2CCOCC2)c1[N+](=O)[O-]	6.4	2.3	-1.4	56.7*	22.2	-3.0	15.8	6.3	50.5*	69.8*	55.4*
Cc1cccc(NC(=O)c2ccc3c(c2)OCCO3)n1	8.2	0.7	82.8*	78.4*	59.1*	15.4	11.9	74.7*	91.8*	89.2*	76.3*
Cc1ccccc1NC(=O)Nc1ccc2c(c1)OCO2	6.2	1.1	95.6*	91.2*	79.3*	29.7	23.4	73.6*	25.2	92.4*	2.1
CC(C)C(=O)N1CCN(c2ccccc2NC(=O)c2ccco2)CC1	9.6	1.9	-9.3	103.2*	1.6	-24.0	-6.8	-6.3	-7.3	1.8	3.3
O=S(=O)(O)c1ccc(SCc2ccccc2)nc1	13.3	0.5	5.5	17.4	10.0	-23.9	x	x	x	x	x
O=C(Nc1nccs1)c1ccc2c(c1)OCO2	6.1	-1.5	47.6	63.2*	44.3	18.4	-5.1	8.5	68.2*	67.0*	0.2
Nc1nc(Nc2ccccc2F)sc1C(=O)c1ccccc1	-20.6	-4.9	34.9	71.6*	59.4*	9.1	74.5*	69.4*	86.2*	44.3	75.6*
O=C(Nc1cccc(-c2ccc(N3CCOCC3)nn2)c1)c1ccc([N+](=O)[O-])cc1	12.1	-0.1	44.7	46.7	24.8	-3.6	x	x	x	x	x
Nc1c(-c2ccccc2)cnc2c(-c3ccccc3)cnn12	i	-0.7	74.1*	43.3	5.1	-1.0	7.5	18.7	50.0*	55.3*	2.5
O=C1/C(=C\c2cccnc2)Sc2ccccc21	-48.8	-7.7	4.2	23.3	-2.0	19.1	x	x	x	x	x
SMILES	SENP8 block-1	SENP1 inh	SENP7 block	SENP6 inh	SENP8 block-2	Platelet DG rel	SENP8 conf	SENP6 conf	SENP7 confirm	Casp3 select	Luc interf
Cn1c(=O)[nH]c(=O)c2c1nc(CN1CCN(c3cccc(Cl)c3)CC1)n2Cc1ccccc1Cl	12.7	1.4	-6.9	-4.0	6.2	1.9	x	x	x	x	x
Cc1ccc2nc(NC(=O)c3ccc(-c4nc5ccccc5s4)s3)sc2c1	-207.0	-17.4	0.7	-4.3	3.2	x	x	x	x	x	x
Cn1c2ccccc2c(=O)c2ccc(-c3ccc4c(c3)OCO4)cc21	-460.4	-29.5	72.9*	72.3*	57.8*	-3.9	36.6	52.8*	79.2*	54.9*	25.2
CC(=O)c1ccc(NC(=O)Oc2ccccc2)cc1	10.1	1.8	5.2	-16.7	-4.4	3.7	x	x	x	x	x
Cc1ccc(C=C2C(=O)c3ccccc3C2=O)s1	39.7	0.9	91.9*	69.9*	80.8*	20.0	68.4*	94.3*	98.7*	87.8*	40.4
O=C(CN1C(=O)NC2(CCCC2)C1=O)Nc1ccc(C(F)(F)F)cc1	5.3	0.4	-4.1	1.5	-7.2	-2.9	x	x	x	x	x
CCN(C(=S)Nc1cccnc1)c1ccccc1	12.1	0.1	10.7	6.7	-1.6	0.8	x	x	x	x	x

Assay outcomes deposited in PubChem by several laboratories.
